Bioassay records as filed in PubChem.
Hits are enriched below; roughly 2.2% of the tested compounds scored in any of these assays.
AI-2 QS modul = modulators of Vibrio harveyi AI-2 quorum sensing system | Vibrio harveyi JMH597 AI-2 luminescence/OD600 ratio, 9 h; active compounds read low; strain lacks LuxN and CqsS sensors; 0 = neutral-control median | activity change, % at 7.5 µM | 0.4% of 300,000 active | AID 2094; in the data active = activity change below about -75%, passing the limit was not always enough; inconclusive = no clear call, values can overlap the other calls;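 note: luminescence divided by OD600 gain over 9 h not by final OD600 alone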
Efflux pump mplx = inhibitors of Candida antifungal efflux pumps expressed in yeast; 0.44% of 330,000 active; S. cerevisiae Candida pump triplex, Nile Red efflux; inhibition, % at 10 µM;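 active = plate passing quality check with inhibition over a set limit, or well fluorescence over plate mean plus 4 SD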;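 note: Nile Red retained in pooled yeast measured as flow cytometry median fluorescence; 0% = buffer negative control and 100% = Enniatin B positive control; higher means more Nile Red kept so more efflux inhibition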
HDAC3 inh = human HDAC3 inhibition | recombinant HDAC3, fluorogenic peptide/trypsin coupled, fluorescence | 0.15% of 320,000 active | O15379 | AID 2718 | inhibition, % at 8.3 µM; in the data active = inhibition above about 26%, passing the limit was not always enough; inconclusive = no clear call, values can overlap the other calls
Target sequence (O15379 whole entry, looked up): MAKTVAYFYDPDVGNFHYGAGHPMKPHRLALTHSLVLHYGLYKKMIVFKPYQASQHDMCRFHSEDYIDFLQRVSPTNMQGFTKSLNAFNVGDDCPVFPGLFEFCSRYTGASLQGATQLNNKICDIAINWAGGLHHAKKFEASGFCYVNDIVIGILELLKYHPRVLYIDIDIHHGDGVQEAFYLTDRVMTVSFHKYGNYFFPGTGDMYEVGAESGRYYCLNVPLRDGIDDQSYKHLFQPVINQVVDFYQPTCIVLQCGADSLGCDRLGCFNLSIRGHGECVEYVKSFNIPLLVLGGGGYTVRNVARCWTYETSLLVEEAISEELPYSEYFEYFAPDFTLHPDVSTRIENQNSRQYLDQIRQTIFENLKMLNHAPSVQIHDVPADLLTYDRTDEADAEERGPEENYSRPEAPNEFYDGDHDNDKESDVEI
T cruzi inh = T. cruzi replication inhibition; 1.4% of 300,000 active; AID 1885; T. cruzi beta-gal in NIH3T3, luminescence, 90 h; inhibition, % (concentration not given with the values);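 active = mean inhibition across valid replicates above about 55%, limit read from the data; inconclusive = mean below that limit but half or more replicates reach it; inactive = mean below it, under half of replicates reach it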;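 note: signal also drops with host cell toxicity which is not excluded here; 0% = plate median of DMSO wells and 100% = zero luminescence signal; higher percent means less beta-gal luminescence so fewer parasites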
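Material: NIH/3T3 host cells with β-galactosidase reporter T. cruzi; Input: 5,000 host fibroblasts per well; Medium: DMEM, 2% fetal bovine serum; Compound: 50 nL DMSO compound solution per well; Schedule: 3 h host attachment, then at least 90 h co-culture; Detection: luminescent β-galactosidase signal after 60 min lysis.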
PolyA inh = blocks polyadenylation in yeast reporter cells. 0.02% of 300,000 active. S. cerevisiae SKY197-pL101 polyadenylation reporter, beta-gal luminescence; efflux-impaired pdr1/pdr3 knockout yeast; score 100 = 6 SD above DMSO. activity score, % at 12 µM;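 active = lowest replicate activity score at least 50, where 100 means six control SD above control mean; inconclusive = lowest score under 50 but half or more replicates reach 50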;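 note: yeast exposed to compound for 9 h at 30 °C; higher score means more reporter readthrough which indicates perturbed polyadenylation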
Cmpd fluor yeast = counter-screen for efflux pump inhibitors: compound fluorescence; shares compounds with Efflux pump mplx; S. cerevisiae AD/pABC3, flow cytometry; fluorescence ratio to DMSO, % at 10 µM; 4% of 1,700 active; AID 588517;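 active = fluorescence ratio to DMSO above its plate's cutoff, the plate mean ratio plus 5 SD, cut at about 210% in these data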;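 note: unstained yeast with no Nile Red so the signal is compound autofluorescence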
Mdr1 pump inh = Candida Mdr1 efflux pump inhibition. shares compounds with Efflux pump mplx. 1% of 1,700 active. S. cerevisiae AD/CaMDR1, Nile Red efflux, flow cytometry. inhibition, % at 10 µM; in the data active = inhibition above about 26%;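 note: 0% = DMSO vehicle and 100% = reference inhibitor; higher means more Nile Red retained so more efflux inhibition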
CaCdr2 efflux inh = inhibitors of Candida albicans Cdr2 efflux pump; AID 588520; Nile Red retention ratio vs DMSO, % at 10 µM; shares compounds with Efflux pump mplx; S. cerevisiae AD/CaCDR2, Nile Red retention, flow cytometry; 4% of 1,700 active; in the data active = Nile Red retention ratio vs DMSO above about 190%;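 note: higher ratio means more blocking of Cdr2 efflux of the dye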
Cdr1 pump inh = blocks the Candida albicans Cdr1 efflux pump in yeast | shares compounds with Efflux pump mplx | S. cerevisiae AD/CaCDR1, Nile Red efflux, flow cytometry | inhibition, % at 10 µM | 1% of 1,700 active;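 active = inhibition above the screen-wide mean plus twice its standard deviation, cut at about 32% in these data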
Starred values were filed as active, the others as inactive; ? = inconclusive; · = not tested or not shown.

SMILES	AI-2 QS modul	Efflux pump mplx	HDAC3 inh	T cruzi inh	PolyA inh	Cmpd fluor yeast	Mdr1 pump inh	CaCdr2 efflux inh	Cdr1 pump inh
C[n+]1ccccc1/C=C/c1ccc([N+](=O)[O-])cc1	8.3	1.4*	8.3	-5.7	12.1	133.3	0.8	120.4	0.5
CCN1C(=O)[C@H]2[C@@H](c3ccc(-c4cccc(Cl)c4)cc3)N3CCCC[C@@]3(C(=O)OC)[C@H]2C1=O	10.3	0.7*	10.7	35.5	15.3	97.8	-0.1	118.5	-0.1
CNc1nc(-c2ccc3c(c2)CCN3S(=O)(=O)c2ccccc2)c(C)s1	6.0	0.1	7.5	8.7	-16.0	·	·	·	·
COc1ccc(C(=O)N/N=C(\C)c2ccccn2)cc1OC	4.2	0.0	-2.9	18.3	-8.0	·	·	·	·
CCCCSC1=N/C(=C/c2ccsc2)C(=O)N1c1ccccc1	21.7	5.8*	10.2	37.0	5.7	105.0	-0.1	93.0	0.0
C/C(=N\NC(=O)CSc1nc(C)[nH]c1[N+](=O)[O-])c1ccc(F)cc1	10.8	0.0	1.8	-0.8	8.9	·	·	·	·
O=C(COC(=O)c1c2ccccc2cc2ccccc12)Nc1ncc(C(F)(F)F)cc1Cl	10.7	0.4*	-1.4	1.6	-3.1	113.2	0.3	110.2	0.2
COc1ccc(-c2[nH]c(-c3ccc4c(c3)OCO4)nc2-c2ccccc2)cc1	22.6	0.3*	-19.4	46.9	-3.8	105.0	-0.1	114.1	0.1
CCCCOc1ccccc1/C=N/NC(=O)CC#N	11.0	0.1	1.0	-2.7	7.2	·	·	·	·
COc1ccc(C(=O)CN2C(=O)NC3(CCCCCC3)C2=O)cc1	16.5	6.2*	-4.0	14.2	12.1	98.9	-0.1	104.2	0.1
O=S(=O)(/N=C(/Nc1ccccn1)c1ccc(Cl)cc1)c1ccc(Cl)cc1	10.5	-0.1	·	-5.1	-15.2	·	·	·	·
COC(=O)[C@@]12CCCCN1[C@H](c1ccc(-c3ccc(OC)cc3)c(OC)c1)[C@@H]1C(=O)N(C)C(=O)[C@@H]12	·	0.0	-3.5	·	·	·	·	·	·
Cc1cccc(C(C)C)c1NC(=O)Cc1ccc(S(=O)(=O)N2CCOCC2)s1	3.3	0.5*	0.8	-4.3	4.0	285.2*	0.9	112.3	0.3
COc1ccc(-c2nnc(C3CCN(S(=O)(=O)c4ccccc4)CC3)o2)cc1	18.1	0.2	-6.3	-1.3	8.8	·	·	·	·
COc1ccc(CCC(=O)NNC(=O)Cn2nc(C)cc2C)cc1	1.8	5.5*	-4.9	-7.0	2.8	110.0	0.2	98.5	0.0
COc1ccc(CN2CCC(CO)(Cc3cccc(C(F)(F)F)c3)CC2)cc1Cn1cccn1	10.8	-0.1	-2.3	41.6	-11.9	·	·	·	·
COc1ccc(-c2cc(C(F)(F)F)n3nc(C(=O)N(C)Cc4ccccc4)cc3n2)cc1OC	1.1	1.4*	-6.2	25.2	7.9	96.1	-0.1	97.5	-0.1
O=C1C(Nc2ccccc2)=C(N2CCCCC2)C(=O)c2ccccc21	51.0	0.0	-1.5	48.0	2.0	·	·	·	·
CCOc1ccccc1NC(=O)CSc1nnc(CNC(=O)c2c(F)cccc2Cl)o1	42.9	0.0	-4.0	-8.5	-4.6	·	·	·	·
CC1(C)Cc2cccc(OCC(=O)Nc3cc(S(C)(=O)=O)ccc3Cl)c2O1	·	0.4	1.5	·	·	·	·	·	·
CCOc1cc(Br)cc(/C=N/NC(=O)c2cccnc2)c1O	·	0.2	-5.6	35.2	5.2	·	·	·	·
CCN(CC)c1ccc2cc(-c3nc(-c4ccc(OC)cc4)cs3)c(=O)oc2c1	·	6.0*	3.1	·	·	640.5*	0.6	731.5*	1.8
Cn1cc([N+](=O)[O-])c(C(=O)Nc2ccn(C34CC5CC(CC(C5)C3)C4)n2)n1	20.6	16.4*	-2.7	15.9	-4.5	114.3	-0.2	101.7	0.0
COc1ccc(CCC(=O)Nc2cc(S(=O)(=O)N3CCCCC3)ccc2N(C)C)cc1	·	1.1*	0.2	·	·	102.5	-0.1	93.2	-0.1
CN(C)C(CNC(=O)C1CC(=O)N(Cc2ccccc2)C1)c1ccccc1 (configuration not stated)	22.0	0.1	1.0	-4.5	5.0	·	·	·	·
SMILES	AI-2 QS modul	Efflux pump mplx	HDAC3 inh	T cruzi inh	PolyA inh	Cmpd fluor yeast	Mdr1 pump inh	CaCdr2 efflux inh	Cdr1 pump inh
C/C(=N\NC(=O)c1cc(Br)ccc1O)c1ccccn1	13.5	-0.2	11.4	-9.0	-2.2	·	·	·	·
C/C(=N\NC(=O)C1CC1)c1ccc(C(C)(C)C)cc1	48.8	-0.4	-1.2	·	·	·	·	·	·
CC(C)(C)S(=O)(=O)c1ccsc1C(=O)O	16.9	14.2*	0.6	-17.3	0.1	97.6	-0.3	109.4	-0.1
OCCNCc1ccc(OCc2ccc(Cl)cc2Cl)cc1	16.2	0.0	4.5	31.3	-6.6	·	·	·	·
COc1ccc(NC(=O)c2cc3c(=O)n(C)c4ccccc4c3n2C)cc1OC	0.5	0.1	·	21.1	3.5	·	·	·	·
COc1ccc(OC)c(NC(=O)CSc2nc3ccccc3c(=O)n2CCNC(C)=O)c1	7.7	0.6*	-2.3	-6.8	-3.0	101.1	-0.2	98.1	-0.1
O=c1[nH]c(C2CCN(S(=O)(=O)c3ccc4c(c3)OCCO4)CC2)nc2c1nnn2Cc1c(F)cccc1Cl	17.1	0.0	-5.1	-6.1	-6.4	·	·	·	·
Nc1cc(Nc2ccccc2)c2nonc2c1[N+](=O)[O-]	39.9	1.4*	-2.2	7.9	-9.5	105.0	0.0	93.0	-0.3
Cc1cc(C)c(N(C(=O)CN2C(=O)c3ccccc3S2(=O)=O)C(C(=O)NCC2CCCO2)c2ccc(F)cc2)c(C)c1 (configuration not stated)	11.8	22.3*	1.5	6.7	15.7	112.7	-0.1	112.2	0.0
O=C(O)c1cccc(CN2C(=O)CSC2=O)c1	6.0	0.9*	-0.1	-6.7	9.5	84.4	0.1	86.9	-0.2
Cn1ncc(N=Cc2c(O)ccc3ccccc23)c1C(=O)N1CCOCC1	14.6	-0.3	-7.6	-1.1	-0.7	·	·	·	·
COc1ccc(CNC(=O)Nc2ccc(C)c(C)c2)cc1	-63.1	0.0	2.6	-2.7	2.3	·	·	·	·
COCCCn1c(SCC(=O)OC2CCCCC2)nnc1-c1cccs1	13.9	1.3*	1.3	-1.9	-0.3	96.2	-0.2	120.4	-0.1
Cc1ccc(-c2nc3ncccn3c2Nc2ccc3c(c2)OCO3)o1	16.5	-0.1	11.4	17.5	-16.6	·	·	·	·
O=C(CN1C(=O)NC2(CCc3ccccc32)C1=O)NCC(=O)Nc1ccc(F)cc1 (configuration not stated)	·	0.4	3.5	·	·	·	·	·	·
